# According to ChEMBL document CHEMBL1132187, “Synthesis, in vitro antiproliferative activity, and DNA-binding properties of hybrid molecules containing pyrrolo[2,1-c][1, 4]benzodiazepine and minor-groove-binding oligopyrrole carriers” (J Med Chem, 1999):
# How the values were obtained:
# Jurkat = assay: In vitro inhibition of Jurkat cell proliferation; type: functional, cell-based; settings: Homo sapiens
# Procedure, shortened: (§1)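 Exponentially growing cells kept as stationary suspension in RPMI 1640 with 10% FCS, 2 mM L-glutamine, penicillin/streptomycin; exposed to a range of drug concentrations (DMSO stock 1 mg/mL, diluted just before addition) for 4 days; survivors counted by Coulter counter. IC50 vs untreated controls, duplicate cultures per concentration, experiments repeated at least twice, vehicle controls included.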
# [1] = Inhibitory concentration against human c-myc polymerase chain reaction product; type: functional
# Procedure, shortened: (§2)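 Target DNA was 20 ng of preamplified, purified PCR product, preincubated 5 min at room temperature with increasing drug amounts, then PCR-amplified with Taq: 92 °C 1 min, 62 °C annealing 1 min, 72 °C 1 min. Products run on 2% agarose gels; IC50 is the concentration giving 50% inhibition of PCR product generation.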
# [2] = test system: Human immunodeficiency virus 1; assay: Inhibitory concentration against HIV-1 LTR polymerase chain reaction product; type: functional; procedure, shortened: as §2
# K562 = assay: In vitro inhibition of K-562 cell proliferation; type: functional, cell-based; settings: Homo sapiens; procedure, shortened: as §1
# Nucleic Acid = assay: Inhibitory concentration against human estrogen receptor(ER) polymerase chain reaction product; type: nucleic-acid assay
# Procedure, shortened: as §2, with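 “of pBLCAT8ERCAT1 plasmid,” for “of preamplified, purified PCR product,”, “min, 55” for “min, 62”, “of ER” for “of”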
Compound,IC50 (Jurkat) [nM],IC50 [1] [nM],IC50 [2] [nM],IC50 (K562) [nM],IC50 (Nucleic Acid) [nM]
COC(=O)CCOc1cc2c(cc1OC)C(=O)N1CCC[C@H]1C=N2,3000,> 250000,> 250000,1500,> 250000
COc1cc2c(cc1OCCC(=O)Nc1cc(C(=O)Nc3cc(C(=O)Nc4cc(C(=O)Nc5cc(C(=O)NCCC(=N)N)n(C)c5)n(C)c4)n(C)c3)n(C)c1)N=C[C@@H]1CCCN1C2=O,70,2000,2000,40,200
COc1cc2c(cc1OCCC(=O)Nc1cc(C(=O)Nc3cc(C(=O)NCCC(=N)N)n(C)c3)n(C)c1)N=C[C@@H]1CCCN1C2=O,50000,6000,800,6000,2000
COc1cc2c(cc1OCCC(=O)Nc1cc(C(=O)NCCC(=N)N)n(C)c1)N=C[C@@H]1CCCN1C2=O,80000,4000,1000,> 100000,3000
COc1cc2c(cc1OC)C(=O)N1CCC[C@H]1C=N2,2200,–,–,1000,–

# The next lines start with the values.
IC50 (Jurkat) [nM],IC50 [1] [nM],IC50 [2] [nM],IC50 (K562) [nM],IC50 (Nucleic Acid) [nM],Compound
20000,25000,50000,12000,5000,Cn1cc(NC(=O)c2cc(NC(=O)c3cc(NC=O)cn3C)cn2C)cc1C(=O)NCCC(=N)N
25000,12000,20000,12000,500,Cn1cc(NC(=O)c2cc(NC(=O)c3cc(NC(=O)c4cc(N)cn4C)cn3C)cn2C)cc1C(=O)NCCC(=N)N
800,2500,2000,700,800,COc1cc2c(cc1OCCC(=O)Nc1cc(C(=O)Nc3cc(C(=O)Nc4cc(C(=O)NCCC(=N)N)n(C)c4)n(C)c3)n(C)c1)N=C[C@@H]1CCCN1C2=O
